Results on 20 compounds are retold here after ChEMBL document CHEMBL1151762, “5-(1-Acetoxyvinyl)-cycloSaligenyl-2',3'-dideoxy-2',3'- didehydrothymidine monophosphates, a second type of new, enzymatically activated cycloSaligenyl pronucleotides” (J Med Chem, 2008).

Molecules are shown by their SMILES. Bounds are passed on as bounds.

Data set [1] is described as follows: Cytotoxicity against human wild type CEM/0 cells. It counts as cell-based. As to conditions: CCRF-CEM. Summed up: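 Wild-type CEM cells; cytostatic activity reported as the 50% cytostatic concentration.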
Data set [2] concerns Human immunodeficiency virus 2. Put plainly: Antiviral activity against HIV2 replication in human wild type CEM/0 cells assessed as virus-induced cytopathic effect. The settings on record: Human immunodeficiency virus 2, CCRF-CEM. The format is functional, organism-based. The gist of the method: (§1)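 CEM T-lymphocyte cultures (wild-type CEM/0 or thymidine kinase-deficient CEM/TK-) infected with HIV-1 or HIV-2; read-out is virus-induced cytopathic effect (giant cell formation). EC50 = 50% effective concentration, given as the mean of two to three independent experiments.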
Background: Cytopathic effects are the visible damage that an infection or toxin causes in cultured cells.

A short description of data set [3]: Chemical stability assessed as half life of hydrolysis in RPMI-1640 culture medium at pH 7.6 in presence 10% heat-inactivated fetal calf serum. The format is physicochemical. The gist of the method:
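RPMI-1640 with 10% heat-inactivated fetal calf serum, pH 7.6 (the antiviral test medium), used in place of cell extract and run by the same HPLC procedure. Half-life is taken from disappearance of the triester.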

Data set [4] is described as follows: Chemical stability assessed as half life of hydrolysis in 25 mM phosphate buffer at pH 7.3. The format is physicochemical. The gist of the method:
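Triesters incubated at pH 7.3 in aqueous 25 mM phosphate buffer and followed by HPLC. Half-life is taken from disappearance of the triester.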

A short description of data set [5]: Chemical stability assessed as half life of hydrolysis in CEM cell extracts at pH 6.9. It counts as physicochemical, CCRF-CEM. As to conditions: human. Summed up:
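T-lymphocyte CEM cell extracts at pH 6.9, analysed by HPLC. Half-life is taken from disappearance of the triester.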

In data set [6] the test system is Human immunodeficiency virus 2. Put plainly: Antiviral activity against HIV2 replication in human thymidine kinase deficient CEM cells assessed as virus-induced cytopathic effect. The format is functional, organism-based. The settings on record: Human immunodeficiency virus 2, CCRF-CEM. Summed up: as §1
Data set [7] concerns Human immunodeficiency virus 1. Briefly: Antiviral activity against HIV1 replication in human wild type CEM/0 cells assessed as virus-induced cytopathic effect. The format is functional, organism-based. The settings on record: Human immunodeficiency virus 1, CCRF-CEM. The gist of the method: as §1

Compound `C=C(OC(C)=O)c1cc2c(c(C(C)(C)C)c1)OP(=O)(OC[C@@H]1C=C[C@H](n3cc(C)c(=O)[nH]c3=O)O1)OC2` (some centres not stated) displayed a half-maximal cytotoxic concentration (CC50) in data set [1] of 49000 nM. In addition, the EC50 in data set [2] is 880 nM; in data set [6], 1700 nM; in data set [7], 470 nM. The figures for the half-life in data set [3], in data set [4] and in data set [5] were 5.2 h, 12.3 h and 2.4 min, respectively.

In the case of `CC(=O)c1cc2c(c(C(C)(C)C)c1)O[P@](=O)(OC[C@@H]1C=C[C@H](n3cc(C)c(=O)[nH]c3=O)O1)OC2`, half-maximal cytotoxicity in data set [1] (CC50) was put at 56000 nM. Moreover, the EC50 was determined as 510 nM in data set [2], 550 nM in data set [6] and 180 nM in data set [7]. Also, the half-life is 3.2 h in data set [3] and 2.3 h in data set [4].

Compound `CC(=O)c1ccc2c(c1)COP(=O)(OC[C@@H]1C=C[C@H](n3cc(C)c(=O)[nH]c3=O)O1)O2` (some centres not stated) came in with a CC50 in data set [1] of 148000 nM. For the same compound, the results for the EC50 in data set [2], in data set [6] and in data set [7] were 3000 nM, > 50000 nM and 1300 nM, respectively. In addition, the results for the half-life in data set [3] and in data set [4] were 0.6 h and 0.3 h, respectively.

For the compound `CC(=O)OC(OC(C)=O)c1cc2c(c(C(C)(C)C)c1)O[P@@](=O)(OC[C@@H]1C=C[C@H](n3cc(C)c(=O)[nH]c3=O)O1)OC2`, half-maximal cytotoxicity in data set [1] (CC50) was put at 51000 nM. In addition, in data set [6], the EC50 stood at 3900 nM.

`CC(=O)c1cc2c(c(C(C)(C)C)c1)O[P@@](=O)(OC[C@@H]1C=C[C@H](n3cc(C)c(=O)[nH]c3=O)O1)OC2` came in with a half-maximal cytotoxic concentration (CC50) in data set [1] of 64000 nM. For the same compound, the EC50 was 1200 nM in data set [2], 2800 nM in data set [6] and 750 nM in data set [7]. The half-life was 2 h in data set [3] and 2.3 h in data set [4].

In turn, `C=C(OC(C)=O)c1ccc2c(c1)COP(=O)(OC[C@@H]1C=C[C@H](n3cc(C)c(=O)[nH]c3=O)O1)O2` (some centres not stated) showed a CC50 in data set [1] of 111000 nM. The EC50 was 800 nM in data set [2], > 50000 nM in data set [6] and 650 nM in data set [7]. For the same compound, the results for the half-life in data set [3], in data set [4] and in data set [5] were 1 h, 1.4 h and 7.8 min, respectively.

On to `C=C(OC(C)=O)c1cc2c(c(C(C)(C)C)c1)O[P@@](=O)(OC[C@@H]1C=C[C@H](n3cc(C)c(=O)[nH]c3=O)O1)OC2`, for which, in data set [1], half-maximal cytotoxicity (CC50) was put at 67000 nM. The EC50 in data set [2] came out at 1100 nM; in data set [6] it was 1700 nM; in data set [7], 470 nM. The half-life was 3.7 h in data set [3], 11.3 h in data set [4] and 2.4 min in data set [5].

In data set [1], `C=C(OC(C)=O)c1cc(C)c2c(c1)COP(=O)(OC[C@@H]1C=C[C@H](n3cc(C)c(=O)[nH]c3=O)O1)O2` (some centres not stated) displayed a CC50 of 18000 nM. Moreover, the EC50 in data set [2] came out at 400 nM; in data set [6] it was 730 nM; in data set [7], 180 nM. In addition, the half-life in data set [3] is 1.8 h; in data set [4], 6.1 h; in data set [5], 4.2 min.

Take `Cc1cn([C@H]2C=C[C@@H](COP3(=O)OCc4cc(C=O)cc(C(C)(C)C)c4O3)O2)c(=O)[nH]c1=O` (some centres not stated): in data set [1], the CC50 was 33000 nM. For the same compound, the half-maximal effective concentration (EC50) in data set [6] worked out at 15000 nM.

For `CC(=O)c1cc(C)c2c(c1)COP(=O)(OC[C@@H]1C=C[C@H](n3cc(C)c(=O)[nH]c3=O)O1)O2` (some centres not stated), in data set [1], the half-maximal cytotoxic concentration (CC50) worked out at 96000 nM. In addition, the EC50 in data set [2] was found to be 2200 nM; in data set [6], 36000 nM; in data set [7], 540 nM. In addition, the half-life was 1 h in data set [3] and 0.75 h in data set [4].

`Cc1cn([C@H]2C=C[C@@H](COP3(=O)OCc4cc(C(OC(=O)C(C)C)OC(=O)C(C)C)cc(C(C)(C)C)c4O3)O2)c(=O)[nH]c1=O` (some centres not stated) came in with a cytotoxic concentration (CC50) in data set [1] of 20000 nM. In data set [6], the 50% effective concentration (EC50) is 2400 nM.

With `C=C(OC(C)=O)c1cc2c(c(C(C)(C)C)c1)O[P@](=O)(OC[C@@H]1C=C[C@H](n3cc(C)c(=O)[nH]c3=O)O1)OC2`, the midpoint of cytotoxicity in data set [1], the CC50, lay at 20000 nM. The EC50 amounted to 800 nM in data set [2], 270 nM in data set [6] and 210 nM in data set [7]. Moreover, the half-life is 7.6 h in data set [3], 13.5 h in data set [4] and 2.4 min in data set [5].

Take `Cc1cn([C@H]2C=C[C@@H](CO[P@@]3(=O)OCc4cc(C=O)cc(C(C)(C)C)c4O3)O2)c(=O)[nH]c1=O`: the midpoint of cytotoxicity in data set [1], the CC50, lay at 41000 nM. The EC50 in data set [6] came to 10000 nM.

In the case of `Cc1cn([C@H]2C=C[C@@H](CO)O2)c(=O)[nH]c1=O` [STAVUDINE], in data set [1], the CC50 came out at 220000 nM. For the same compound, the values for the EC50 in data set [2], in data set [6] and in data set [7] were 1100 nM, 69000 nM and 850 nM, respectively.

On to `Cc1cn([C@H]2C=C[C@@H](CO[P@]3(=O)OCc4cc(C=O)cc(C(C)(C)C)c4O3)O2)c(=O)[nH]c1=O`, for which, in data set [1], the cytotoxic concentration (CC50) stood at 27000 nM. The half-maximal effective concentration (EC50) in data set [6] amounted to 2600 nM.

For the compound `Cc1cn([C@H]2C=C[C@@H](CO[P@@]3(=O)OCc4cc(C(OC(=O)C(C)C)OC(=O)C(C)C)cc(C(C)(C)C)c4O3)O2)c(=O)[nH]c1=O`, in data set [1], the CC50 is 40000 nM. Besides, the EC50 in data set [6] amounted to 3600 nM.

For the compound `CC(=O)OC(OC(C)=O)c1cc2c(c(C(C)(C)C)c1)OP(=O)(OC[C@@H]1C=C[C@H](n3cc(C)c(=O)[nH]c3=O)O1)OC2` (some centres not stated), half-maximal cytotoxicity in data set [1] (CC50) was put at 19000 nM. Further, the EC50 in data set [6] is 780 nM.

Compound `Cc1cn([C@H]2C=C[C@@H](CO[P@]3(=O)OCc4cc(C(OC(=O)C(C)C)OC(=O)C(C)C)cc(C(C)(C)C)c4O3)O2)c(=O)[nH]c1=O` had a half-maximal cytotoxic concentration (CC50) in data set [1] of 14000 nM. In addition, the EC50 in data set [6] amounted to 1400 nM.

Take `CC(=O)c1cc2c(c(C(C)(C)C)c1)OP(=O)(OC[C@@H]1C=C[C@H](n3cc(C)c(=O)[nH]c3=O)O1)OC2` (some centres not stated): half-maximal cytotoxicity in data set [1] (CC50) was put at 49000 nM. For the same compound, the EC50 in data set [2] worked out at 870 nM; in data set [6], 1700 nM; in data set [7], 450 nM. Moreover, the half-life in data set [3] was 2.5 h; in data set [4], 2.3 h.

`CC(=O)OC(OC(C)=O)c1cc2c(c(C(C)(C)C)c1)O[P@](=O)(OC[C@@H]1C=C[C@H](n3cc(C)c(=O)[nH]c3=O)O1)OC2`: the midpoint of cytotoxicity in data set [1], the CC50, lay at 17000 nM. Also, in data set [6], the EC50 stood at 290 nM.

As usually defined, the CC50 is the concentration giving 50% cytotoxicity. High values mean better tolerance by the cells, low ones harm at low concentration. As usually defined, the EC50 is the concentration at which the effect is half-maximal. Usually half-life stands for how long it takes for the measured level to halve.
